This passage reports Activity and inhibition results from ChEMBL document CHEMBL4334471, “Discovery of 1,8-disubstituted-[1,2,3]triazolo[4,5-c]quinoline derivatives as a new class of Hippo signaling pathway inhibitors” (Bioorg Med Chem Lett, 2019).

The target of assay [1] is Calcium/calmodulin-dependent protein kinase type 1G (Homo sapiens) (UniProt Q96NX5). Description: Inhibition of recombinant full length human CaMKIgamma assessed as residual activity at 10 uM using KKLRRTLSFAEPG as substrate incubated for 40 mins in presence of [gamma-33ATP] by scintillation counting based radiometry assay relative to control.
For assay [2], the target named is LIM domain kinase 1 (Homo sapiens) (UniProt P53667). Description: Inhibition of recombinant human LIMK1 (285 to 638 residues) assessed as residual activity at 10 uM using cofilin as substrate after 40 mins in presence of [gamma-33ATP] by scintillation counting based radiometry assay relative to control.
Assay [3] concerns A549. The assay is described as follows: Inhibition of hippo signalling protein in human A549 cells assessed as increase in CTGF mRNA expression level incubated for 24 hrs by qRT-PCR analysis. The class given is cell-based. The essentials: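 A549-CTGF cells were exposed to compound or 0.1% DMSO for 24 h before total RNA extraction. Endogenous CTGF mRNA was quantified by real-time PCR. Data were mean ± SEM (n=4) and compared by Student's t-test.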
On the technique in general: In qPCR the cycle at which signal appears reflects the starting amount.

Assay [4] concerns the target Casein kinase I isoform delta (Homo sapiens) (UniProt P48730). The assay is described as follows: Inhibition of recombinant human CK1delta (1 to 294 residues) assessed as residual activity at 10 uM using KRRRALS(p)VASLPGL as substrate incubated for 40 mins in presence of [gamma-33ATP] by scintillation counting based radiometry assay relative to control.
For assay [5], the target named is Protein-tyrosine kinase 2-beta (Homo sapiens) (UniProt Q14289). The assay is described as follows: Inhibition of recombinant human full length PYK2 assessed as residual activity at 10 uM using poly(Glu, Tyr) 4:1 as substrate incubated for 40 mins in presence of [gamma33P]ATP by scintillation counting based radiometry assay relative to control.
Assay [6] is filed under the species Homo sapiens. The assay is described as follows: Inhibition of recombinant human FLT4 V1128L/H1146R mutant (800 to end residues) assessed as residual activity at 10 uM using GGEEEEYFELVKKKK as substrate at 40 mins in presence of [gamma-33ATP] by scintillation counting based radiometry assay relative to control.
Assay [7] concerns the target G protein-coupled receptor kinase 6 (Homo sapiens) (UniProt P43250). Description: Inhibition of recombinant full length human GRK6 assessed as residual activity at 10 uM using casein as substrate at 40 mins in presence of [gamma-33ATP] by scintillation counting based radiometry assay relative to control.
The subject of assay [8] is Serine/threonine-protein kinase Nek4 (Homo sapiens), P51957 [P225A]. The assay is described as follows: Inhibition of recombinant full-length human NEK4 P225A mutant assessed as residual activity at 10 uM using myelin basic protein as substrate measured after 40 mins in presence of [gamma33P]ATP by scintillation counting based radiometry assay relative to control.
The test system of assay [9] is Ribosomal protein S6 kinase beta-1 (Homo sapiens), P23443 [T412E]. The assay is described as follows: Inhibition of recombinant human p70S6K T412E mutant (1 to 421 residues) assessed as residual activity at 10 uM using KKRNRTLTV as substrate measured after 40 mins in presence of [gamma33P]ATP by scintillation counting based radiometry assay relative to control.
Sequence of Ribosomal protein S6 kinase beta-1 (Homo sapiens), P23443 [T412E] (P23443 whole entry T412E, looked up, the tested form may be a part): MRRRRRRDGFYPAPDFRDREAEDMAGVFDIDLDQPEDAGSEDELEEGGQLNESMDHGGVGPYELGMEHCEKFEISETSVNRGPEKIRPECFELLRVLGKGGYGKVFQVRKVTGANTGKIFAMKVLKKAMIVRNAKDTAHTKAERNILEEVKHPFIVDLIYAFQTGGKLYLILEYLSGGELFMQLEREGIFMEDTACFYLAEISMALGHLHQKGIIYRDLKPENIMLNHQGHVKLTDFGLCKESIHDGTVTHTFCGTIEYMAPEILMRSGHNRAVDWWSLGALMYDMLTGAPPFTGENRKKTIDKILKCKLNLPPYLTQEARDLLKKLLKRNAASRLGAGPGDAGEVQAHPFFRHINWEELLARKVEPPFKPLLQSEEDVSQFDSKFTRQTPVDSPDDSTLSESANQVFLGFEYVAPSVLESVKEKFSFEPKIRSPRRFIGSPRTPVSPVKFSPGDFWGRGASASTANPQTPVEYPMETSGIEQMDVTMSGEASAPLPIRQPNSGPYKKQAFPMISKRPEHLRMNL
The target in assay [10] is Calcium/calmodulin-dependent protein kinase kinase 1 (Homo sapiens) (UniProt Q8N5S9). Description: Inhibition of recombinant full length human CaMKK1 assessed as residual activity at 10 uM using […] incubated for 40 mins in presence of [gamma-33ATP] by scintillation counting based radiometry assay relative to control.
The target in assay [11] is Citron Rho-interacting kinase (Homo sapiens) (UniProt O14578). Description: Inhibition of recombinant human CRIK assessed as residual activity at 10 uM KKLRRTLSVA as substrate incubated 120 mins in presence of [gamma-33ATP] by scintillation counting based radiometry assay relative to control.
Assay [12] addresses Serine/threonine-protein kinase Chk2 (Homo sapiens) (UniProt O96017). The assay is described as follows: Inhibition of recombinant human CHK2 (5 to end residues) assessed as residual activity at 10 uM using KKKVSRSGLYRSPSMPENLNRPR as substrate incubated for 40 mins in presence of [gamma-33ATP] by scintillation counting based radiometry assay relative to control.
Assay [13] concerns the target Eukaryotic translation initiation factor 2-alpha kinase 3 (Homo sapiens) (UniProt Q9NZJ5). Description: Inhibition of human PEK (536 to end residues) assessed as residual activity at 10 uM using RSRSRSRSRSRSRSR as substrate measured after 40 mins in presence of [gamma33P]ATP by scintillation counting based radiometry assay relative to control.
Assay [14] addresses Serine/threonine-protein kinase PAK 1 (Homo sapiens) (UniProt Q13153). The assay is described as follows: Inhibition of recombinant human PAK1 (150 to end residues) assessed as residual activity at 10 uM using RRRLSFAEPG as substrate measured after 40 mins in presence of [gamma33P]ATP by scintillation counting based radiometry assay relative to control.
The target of assay [15] is cGMP-dependent protein kinase 1 (Homo sapiens) (UniProt Q13976). The assay is described as follows: Inhibition of recombinant full-length human PKG1beta assessed as residual activity at 10 uM using RRRLSFAEPG as substrate incubated for 40 mins in presence of [gamma33P]ATP by scintillation counting based radiometry assay relative to control.
Sequence of cGMP-dependent protein kinase 1 (Homo sapiens) (Q13976 whole entry, the tested form may be a part): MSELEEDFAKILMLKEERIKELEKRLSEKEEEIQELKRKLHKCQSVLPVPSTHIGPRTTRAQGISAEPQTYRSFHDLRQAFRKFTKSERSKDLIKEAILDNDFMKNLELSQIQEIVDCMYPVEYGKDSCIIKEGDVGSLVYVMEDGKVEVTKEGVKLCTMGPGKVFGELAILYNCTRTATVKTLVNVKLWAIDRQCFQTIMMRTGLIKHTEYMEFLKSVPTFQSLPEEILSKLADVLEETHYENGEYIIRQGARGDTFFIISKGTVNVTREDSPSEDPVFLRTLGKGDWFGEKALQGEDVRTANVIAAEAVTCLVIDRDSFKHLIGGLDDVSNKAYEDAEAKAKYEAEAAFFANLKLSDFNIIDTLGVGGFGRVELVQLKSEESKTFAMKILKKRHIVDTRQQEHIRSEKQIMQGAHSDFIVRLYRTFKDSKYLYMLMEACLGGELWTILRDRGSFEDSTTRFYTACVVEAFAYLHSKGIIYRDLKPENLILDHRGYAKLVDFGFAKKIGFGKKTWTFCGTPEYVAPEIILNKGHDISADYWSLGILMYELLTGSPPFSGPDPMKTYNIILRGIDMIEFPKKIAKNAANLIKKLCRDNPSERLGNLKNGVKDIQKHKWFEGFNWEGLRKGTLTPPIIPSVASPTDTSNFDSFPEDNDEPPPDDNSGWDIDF
Assay [16] has as its target STE20-like serine/threonine-protein kinase (Homo sapiens) (UniProt Q9H2G2). The assay is described as follows: Inhibition of recombinant human SLK (1 to 373 residues) assessed as residual activity at 10 uM using RLGRDKYKTLRQIRQ as substrate incubated for 40 mins in presence of [gamma33P]ATP by scintillation counting based radiometry assay relative to control.
The target in assay [17] is Serine/threonine-protein kinase SIK2 (Homo sapiens) (UniProt Q9H0K1). Description: Inhibition of recombinant human SIK2 (1 to 276 residues) assessed as residual activity at 10 uM using KKKVSRSGLYRSPSMPENLNRPR as substrate incubated for 40 mins in presence of [gamma33P]ATP by scintillation counting based radiometry assay relative to control.
For assay [18], the target named is TRAF2 and NCK-interacting protein kinase (Homo sapiens) (UniProt Q9UKE5). The assay is described as follows: Inhibition of human TNIK (1 to 367 residues) assessed as residual activity at 10 uM using RLGRDKYKTLRQIRQ as substrate incubated for 40 mins in presence of [gamma33P]ATP by scintillation counting based radiometry assay relative to control.
Assay [19] has as its target Serine/threonine-protein kinase Sgk3 (Homo sapiens) (UniProt Q96BR1). The assay is described as follows: Inhibition of recombinant human SGK3 (119 to end residues) assessed as residual activity at 10 uM using GRPRTSSFAEGKK as substrate incubated for 40 mins in presence of [gamma33P]ATP by scintillation counting based radiometry assay relative to control.
Assay [20] concerns the target Protein kinase C iota type (Homo sapiens) (UniProt P41743). Description: Inhibition of recombinant full-length human PKCiota assessed as residual activity at 10 uM using ERMRPRKRQGSVRRRV as substrate incubated for 40 mins in presence of [gamma33P]ATP by scintillation counting based radiometry assay relative to control.

Sequence of Serine/threonine-protein kinase Chk2 (Homo sapiens) (O96017 whole entry): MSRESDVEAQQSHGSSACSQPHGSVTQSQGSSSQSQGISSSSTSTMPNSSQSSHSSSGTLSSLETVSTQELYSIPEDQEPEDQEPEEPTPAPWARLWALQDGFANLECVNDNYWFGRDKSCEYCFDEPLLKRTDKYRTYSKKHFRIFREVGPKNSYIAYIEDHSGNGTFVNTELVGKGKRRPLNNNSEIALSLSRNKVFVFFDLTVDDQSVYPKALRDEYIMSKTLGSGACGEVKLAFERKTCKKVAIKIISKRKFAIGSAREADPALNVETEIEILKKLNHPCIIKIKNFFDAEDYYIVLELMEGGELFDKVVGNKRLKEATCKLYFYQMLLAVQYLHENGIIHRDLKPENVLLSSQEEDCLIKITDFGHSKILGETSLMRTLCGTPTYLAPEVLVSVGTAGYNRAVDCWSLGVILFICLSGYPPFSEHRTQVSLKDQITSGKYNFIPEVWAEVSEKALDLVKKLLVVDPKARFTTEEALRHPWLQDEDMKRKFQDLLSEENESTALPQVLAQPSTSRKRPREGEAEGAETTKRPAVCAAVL
Sequence of Protein kinase C iota type (Homo sapiens) (P41743 whole entry): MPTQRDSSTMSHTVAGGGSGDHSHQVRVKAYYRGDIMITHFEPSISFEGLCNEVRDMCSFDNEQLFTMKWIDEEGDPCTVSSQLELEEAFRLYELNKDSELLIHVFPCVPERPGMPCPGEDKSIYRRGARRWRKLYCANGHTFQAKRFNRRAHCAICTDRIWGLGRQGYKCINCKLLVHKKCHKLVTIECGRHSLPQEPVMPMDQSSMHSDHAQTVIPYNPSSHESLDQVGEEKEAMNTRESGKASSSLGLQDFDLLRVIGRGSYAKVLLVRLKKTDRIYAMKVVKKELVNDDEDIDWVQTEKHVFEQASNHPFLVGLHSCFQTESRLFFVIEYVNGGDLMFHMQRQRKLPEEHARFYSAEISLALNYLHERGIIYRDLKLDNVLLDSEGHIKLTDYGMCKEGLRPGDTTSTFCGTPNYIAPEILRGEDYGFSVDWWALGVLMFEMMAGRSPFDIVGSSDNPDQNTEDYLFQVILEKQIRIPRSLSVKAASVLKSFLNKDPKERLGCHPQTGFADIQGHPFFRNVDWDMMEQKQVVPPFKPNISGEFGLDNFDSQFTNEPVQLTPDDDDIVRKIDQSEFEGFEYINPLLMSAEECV
Sequence of G protein-coupled receptor kinase 6 (Homo sapiens) (P43250 whole entry, looked up): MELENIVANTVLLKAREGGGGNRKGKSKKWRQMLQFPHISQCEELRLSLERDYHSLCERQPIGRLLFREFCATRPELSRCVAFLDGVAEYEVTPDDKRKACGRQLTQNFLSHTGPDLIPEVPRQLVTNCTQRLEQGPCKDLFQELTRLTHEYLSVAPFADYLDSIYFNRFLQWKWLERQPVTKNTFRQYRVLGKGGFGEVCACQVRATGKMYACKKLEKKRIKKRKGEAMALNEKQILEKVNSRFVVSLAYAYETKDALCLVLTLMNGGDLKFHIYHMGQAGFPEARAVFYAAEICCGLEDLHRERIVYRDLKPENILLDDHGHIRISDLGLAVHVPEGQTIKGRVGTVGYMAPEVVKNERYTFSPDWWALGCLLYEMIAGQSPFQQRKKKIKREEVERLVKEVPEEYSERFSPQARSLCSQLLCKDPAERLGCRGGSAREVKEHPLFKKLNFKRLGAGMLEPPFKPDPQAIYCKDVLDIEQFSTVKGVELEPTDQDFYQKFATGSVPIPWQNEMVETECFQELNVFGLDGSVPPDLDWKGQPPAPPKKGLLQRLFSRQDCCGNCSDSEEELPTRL
Sequence of Serine/threonine-protein kinase Sgk3 (Homo sapiens) (Q96BR1 whole entry): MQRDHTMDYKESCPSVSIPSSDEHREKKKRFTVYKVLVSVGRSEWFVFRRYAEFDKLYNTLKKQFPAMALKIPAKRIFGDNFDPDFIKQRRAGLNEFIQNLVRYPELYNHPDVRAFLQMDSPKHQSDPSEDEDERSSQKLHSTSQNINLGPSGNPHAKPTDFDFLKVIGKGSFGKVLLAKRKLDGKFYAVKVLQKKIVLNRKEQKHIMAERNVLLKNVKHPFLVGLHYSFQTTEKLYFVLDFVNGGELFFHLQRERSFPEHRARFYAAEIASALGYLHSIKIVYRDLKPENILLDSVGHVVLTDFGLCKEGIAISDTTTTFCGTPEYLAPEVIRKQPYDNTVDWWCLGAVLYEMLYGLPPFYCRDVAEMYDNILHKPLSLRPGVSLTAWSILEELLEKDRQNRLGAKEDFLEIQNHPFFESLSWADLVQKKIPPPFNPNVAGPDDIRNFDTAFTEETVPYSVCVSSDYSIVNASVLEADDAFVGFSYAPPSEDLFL
Sequence of Eukaryotic translation initiation factor 2-alpha kinase 3 (Homo sapiens) (Q9NZJ5 whole entry): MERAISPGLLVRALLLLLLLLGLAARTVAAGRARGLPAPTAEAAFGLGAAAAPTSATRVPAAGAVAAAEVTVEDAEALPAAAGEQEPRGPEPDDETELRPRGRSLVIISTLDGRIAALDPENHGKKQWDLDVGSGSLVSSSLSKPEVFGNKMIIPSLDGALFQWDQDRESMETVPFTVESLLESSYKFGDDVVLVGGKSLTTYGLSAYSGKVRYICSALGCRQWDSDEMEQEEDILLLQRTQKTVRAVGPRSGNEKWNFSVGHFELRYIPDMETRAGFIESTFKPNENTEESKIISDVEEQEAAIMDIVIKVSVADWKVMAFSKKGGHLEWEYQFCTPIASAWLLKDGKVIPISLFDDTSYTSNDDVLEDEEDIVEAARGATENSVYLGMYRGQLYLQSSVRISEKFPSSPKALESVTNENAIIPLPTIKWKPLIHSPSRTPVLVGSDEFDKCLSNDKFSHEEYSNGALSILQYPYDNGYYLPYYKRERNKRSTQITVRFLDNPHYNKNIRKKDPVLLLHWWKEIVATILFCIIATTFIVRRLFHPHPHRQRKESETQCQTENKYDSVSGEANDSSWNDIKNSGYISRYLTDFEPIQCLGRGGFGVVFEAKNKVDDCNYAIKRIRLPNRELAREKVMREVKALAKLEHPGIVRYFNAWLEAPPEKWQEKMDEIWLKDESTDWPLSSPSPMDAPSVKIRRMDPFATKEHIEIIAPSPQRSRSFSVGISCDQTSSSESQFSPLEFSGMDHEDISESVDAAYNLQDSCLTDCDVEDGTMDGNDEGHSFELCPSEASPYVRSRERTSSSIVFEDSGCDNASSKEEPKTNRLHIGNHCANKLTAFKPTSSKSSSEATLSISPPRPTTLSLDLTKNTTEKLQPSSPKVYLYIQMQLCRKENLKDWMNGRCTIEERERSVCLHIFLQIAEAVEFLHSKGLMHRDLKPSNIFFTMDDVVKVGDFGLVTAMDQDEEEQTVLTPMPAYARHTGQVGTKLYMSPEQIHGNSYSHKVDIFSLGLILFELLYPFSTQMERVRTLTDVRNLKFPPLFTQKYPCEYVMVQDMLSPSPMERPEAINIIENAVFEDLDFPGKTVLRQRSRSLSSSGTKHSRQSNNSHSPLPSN
Sequence of Casein kinase I isoform delta (Homo sapiens) (P48730 whole entry, looked up, the tested form may be a part, canonical isoform): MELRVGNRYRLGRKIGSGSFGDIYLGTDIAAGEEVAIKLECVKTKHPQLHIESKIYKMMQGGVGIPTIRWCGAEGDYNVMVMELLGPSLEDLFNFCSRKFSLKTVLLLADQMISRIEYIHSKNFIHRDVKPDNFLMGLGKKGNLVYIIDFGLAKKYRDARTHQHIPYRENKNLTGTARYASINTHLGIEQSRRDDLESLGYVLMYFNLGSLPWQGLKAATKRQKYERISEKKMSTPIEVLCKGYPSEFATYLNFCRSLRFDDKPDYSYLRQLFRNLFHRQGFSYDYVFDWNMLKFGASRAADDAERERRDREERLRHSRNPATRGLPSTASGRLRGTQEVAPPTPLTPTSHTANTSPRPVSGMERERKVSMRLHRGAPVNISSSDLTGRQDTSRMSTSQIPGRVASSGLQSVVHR

`C[C@@H](c1ccccc1)n1nnc2cnc3ccc(-c4cnc5[nH]ccc5c4)cc3c21`: the Activity in assay [1] is 47%; in assay [2] it was 95%; in [4], 23%; in assay [5], 59%; in [6], 13%; in assay [7], 96%. Also, the Activity in [8] turned out to be 20%; in assay [9], 54%; in [10], 67%; in [11] it was 80%; in assay [12], 57%; in assay [13], 94%. For the same compound, the Activity in assay [14] worked out at 92%; in assay [15], 66%; in assay [16], 75%; in [17] it was 7%; in assay [18], 16%; in assay [19], 80%. Moreover, the Activity in [20] amounted to 81%. For the same compound, the inhibition entry in assay [3] was “Dose-dependent effect”.
